Measured values taken from ChEMBL document CHEMBL3098006, “Preparation of 8-hydroxyquinoline derivatives as potential antibiotics against Staphylococcus aureus” (Bioorg Med Chem Lett, 2014).
In brackets after ≈: the same amount, converted by molar mass.

Key:
[1] = system: Staphylococcus aureus; assay: Antibacterial activity against Staphylococcus aureus assessed as growth inhibition after 24 hrs by broth dilution method; format: functional
In short: (§1)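 Serial broth dilution in 96-well microtitre plate, compounds from 50 µg/mL top concentration (stocks 50 mg/mL in DMSO); methicillin positive control for S. aureus (from 50 µg/mL), […]. Incubation 37 °C, 24 h; MIC taken as lowest concentration giving complete growth inhibition.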

[2] = system: Escherichia coli; assay: Antibacterial activity against Escherichia coli assessed as growth inhibition after 24 hrs by broth dilution method; format: functional; in short: as §1
[3] = system: Staphylococcus aureus; assay: Antibacterial activity against Staphylococcus aureus assessed as growth inhibition at 5 ug/mL after 24 hrs; format: functional; settings: read-out: IZ
In short: (§2)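 Agar well diffusion: S. aureus diluted in broth, plated on nutrient agar, wells punched with sterile pipette and loaded with compound (amount per well as in line) or methicillin positive control. Incubation 37 °C, 24 h; inhibition zone recorded as radius in mm, mean ± SD of three results.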

[4] = system: HaCaT; assay: Cytotoxicity against human HaCaT cells assessed as cell shrinkage after 24 hrs by SRB assay; format: cell-based
In short: (§3)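 HaCaT keratinocytes and NE3 normal esophageal cells trypsinised, washed, resuspended at about 1×10^5 cells/mL, seeded in 96-well plates 24 h, then exposed 24 h to compounds from 50 µg/mL; doxorubicin 4 µg/mL positive control, 0.1% DMSO vehicle. SRB staining after TCA fixation, absorbance 575 nm; three independent experiments in triplicate, mean ± SD.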

[5] = system: Staphylococcus aureus; assay: Antibacterial activity against Staphylococcus aureus assessed as growth inhibition at 15 ug/mL after 24 hrs; format: functional; settings: read-out: IZ; in short: as §2
[6] = Cytotoxicity against human NE3 cells assessed as cell shrinkage after 24 hrs by SRB assay; format: cell-based; in short: as §3
[7] = system: Staphylococcus aureus; assay: Antibacterial activity against Staphylococcus aureus assessed as growth inhibition at 50 ug/mL after 24 hrs; format: functional; in short: as §2

MIC [1]	MIC [2]	Structure (SMILES)	IC50 [4]	IC50 [6]	other results
> 50 µg/mL	> 50 µg/mL	CCCCOc1cccc2ccc(C)nc12	–	–	–
–	7.5 µg/mL (≈ 21.5 µM)	CC1(C)S[C@@H]2[C@H](NC(=O)[C@H](N)c3ccccc3)C(=O)N2[C@H]1C(=O)O [AMPICILLIN]	–	–	–
> 50 µg/mL	> 50 µg/mL	CCOc1cccc2ccc(C)nc12	–	–	–
3.12 µg/mL (≈ 8.21 µM)	–	COc1cccc(OC)c1C(=O)N[C@@H]1C(=O)N2[C@@H]1SC(C)(C)[C@@H]2C(=O)O [METHICILLIN]	–	–	zone of inhibition at 5 µg/mL [3]: 10.8 mm
6.25 µg/mL (≈ 19.7 µM)	> 50 µg/mL	Cc1ccc2c(Br)cc(Br)c(O)c2n1 [BROQUINALDOL]	22.5 µg/mL (≈ 70.9 µM)	18.6 µg/mL (≈ 58.7 µM)	zone of inhibition at 15 µg/mL [5]: 7.43 mm
> 50 µg/mL	> 50 µg/mL	Cc1ccc2cccc(OCCN3CCCCC3)c2n1	–	–	–
> 50 µg/mL	> 50 µg/mL	COc1cccc2ccc(C)nc12	–	–	–
–	–	COc1cccc2c1C(=O)c1c(O)c3c(c(O)c1C2=O)C[C@@](O)(C(=O)CO)C[C@@H]3O[C@H]1C[C@H](N)[C@H](O)[C@H](C)O1 [DOXORUBICIN]	3.26 µg/mL (≈ 6 µM)	1.89 µg/mL (≈ 3.48 µM)	–
50 µg/mL (≈ 289 µM)	> 50 µg/mL	O=Cc1ccc2cccc(O)c2n1	19.1 µg/mL (≈ 111 µM)	16.1 µg/mL (≈ 92.7 µM)	inhibition zone (IZ) [7]: 7.5 mm
50 µg/mL	> 50 µg/mL	Cl.O=Cc1ccc2cccc(O)c2n1	22.5 µg/mL	18.1 µg/mL	zone of inhibition at 50 µg/mL ([7]; Staphylococcus aureus, 24 h, read-out: IZ): 4.4 mm
> 50 µg/mL	> 50 µg/mL	Cc1ccc2cccc(OCc3ccccc3)c2n1	–	–	–
